Source: PubChem BioAssay (several laboratories)
This is a sample that favours compounds with a hit; in the whole collection about 2.7% have one here.
Yeast growth inh: yeast BB579 growth reduction in restrictive medium; S. cerevisiae BB579 growth, OD615, 48 h; inhibition, % at 10 µM; hit rate 0.51% among 140,000;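 active means inhibition above a set limit, 3 SD over the mean compound inhibition, cut at about 44% in these data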
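System: DeaD yeast strain BB579; buffer or medium: CSMM-D dextrose restrictive medium; technique: OD at 615 nm; schedule: 4 h cell preincubation, 48 h compound exposure, 30 °C humidified; doses: single 10 µM dose; controls: amphotericin B 10 µg/mL, positive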
Yeast life ext: extends the lifespan of yeast; inhibition of the nicotinamide effect, % at 10 µM; hit rate 0.68% among 130,000; S. cerevisiae growth with nicotinamide, OD615; deaD strain in restrictive glucose medium; AID 775;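 active means inhibition above a set limit, placed 3 SD over the median of all compounds, cut at about 26% in these data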
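assay system = DeaD-strain S. cerevisiae | measured by = absorbance at 615 nm | probe or stimulus = nicotinamide 1.5 mM | buffer or medium = CSMM-D glucose medium, restrictive | times = 48 h at 30 °C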
SDO1 yeast rescue: sdo1-depleted yeast growth rescue; z-score at 10 µM; S. cerevisiae sdo1-depleted JHY4D growth rescue, OD600 30 h; hits give high values; pdr5 snq2 efflux-pump mutant strain; hit rate 0.21% among 140,000; AID 817;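 active means z-score above 3 at both the 24 hr and the 30 hr optical density reads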
RAM inhibit: blocks the yeast RAM network. S. cerevisiae dse1pr::URA3 reporter, 5-FOA growth OD615, 2 d; analog-sensitive cbk1-as2 kinase mutant strain. inhibition, % at 50 µM. hit rate 1.8% among 190,000;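 active means inhibition above a set limit, 3 SD over mean compound inhibition, cut at about 8.4% in these data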;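 further: inhibition rescues growth on 5-FOA so higher OD means more RAM inhibition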
Hits are given with their value; n = inactive; x = no result given.

SMILES	Yeast growth inh	Yeast life ext	SDO1 yeast rescue	RAM inhibit
CCC(=C(c1ccc(OC)cc1)c1ccc(OC)cc1)c1cn(CC(O)CN2CCN(C)CC2)c2ccccc12 (stereo not given)	95	n	n	n
COc1ccc(C(=O)C2CCCN(C3Cc4ccccc4C3)C2)c(OC)c1 (stereo not given)	x	x	x	n
COc1ccc(C2CCCN2C(=S)Nc2ccc(C)cc2Cl)cc1OC (stereo not given)	x	x	x	n
CCC1(C)Cc2c(sc3nc(NN)n(C)c(=O)c23)CO1 (stereo not given)	n	n	n	n
c1ccc(-c2n[nH]c3c2CCC3)cc1	n	n	n	n
CCN(CC)C(=O)c1sc2nc(-c3cccs3)cc(-c3ccc(Cl)cc3)c2c1N	n	n	n	9.2
CCOC(=O)c1sc(=S)n(-c2ccccc2)c1N(C(C)=O)C(C)=O	x	x	x	n
O=c1c2ccccc2nc(SCc2cccc(F)c2)n1C1CCCC1	n	n	n	11
Cc1cc(NC(=O)c2cccc(F)c2)ncc1NC(=O)c1ccco1	n	31.1	n	n
CN(C)S(=O)(=O)c1cc(NC(=O)COC(=O)Cc2cccc3ccccc23)ccc1Cl	n	n	n	8.7
Cc1cc(N/N=C/c2ccc(O)cc2O)nc(-c2ccccc2O)n1	n	n	n	10.3
CSc1nc2ccsc2c(=O)n1-c1ccccn1	x	x	x	n
COc1ccc(C(=O)NNC(=O)CCn2nnc(-c3ccc(Cl)cc3)n2)cc1OC	x	x	x	n
COc1ccc(CCNc2oc(-c3ccc(OC)c(OC)c3)nc2C#N)cc1	n	n	n	10.8
Cc1ccccc1-n1cc(C(=O)c2cc(Cl)ccc2O)cc(C#N)c1=O	n	n	n	n
Clc1ccccc1-c1ncnc2ccc(Br)cc12	x	x	x	n
Oc1ccc(Br)cc1C=Nc1ccc2c3c(cccc13)CC2	n	n	n	10
Oc1ccc(Cl)cc1Cc1cc(Cl)ccc1O	83.7	n	n	n
Cc1ccc(-c2cc(-c3cccc(F)c3)n[nH]2)c(O)c1	n	n	n	n
Cc1ccc(S(=O)(=O)N(C)C)cc1NC(=O)COC(=O)/C=C/c1ccc2c(c1)OCO2	x	x	x	9.3
COc1ccccc1/C=N/N1C(=O)C(CC(=O)Nc2ccc([N+](=O)[O-])cc2OC)SC1=Nc1cccc(C)c1C (stereo not given)	x	x	x	10.5
O=C(NCCN1C(=O)S/C(=C\c2cccs2)C1=O)[C@H](Cc1ccccc1)N1C(=O)c2ccccc2C1=O	n	n	n	n
COc1ccccc1CN(Cc1nc2ccccc2c(=O)[nH]1)C(=O)Nc1cccc(C)c1	n	66.0	n	n
COc1cc(OC)cc(C(=O)NCCCN2CCN(CCCNC(=O)c3cc(OC)cc(OC)c3)CC2)c1	n	40.8	n	n
O=c1nc2ccccc2c2n1CC(CN1CCN(C(c3ccccc3)c3ccccc3)CC1)N2 (stereo not given)	x	x	x	n
SMILES	Yeast growth inh	Yeast life ext	SDO1 yeast rescue	RAM inhibit
O=C(NCc1ccc(Cl)cc1)C(=O)N/N=C/c1ccc(Br)cc1	x	x	x	n
Cc1nc(NC(=O)c2cccs2)ccc1Br	x	x	x	n
COc1cc(OC)c(N(C)S(=O)(=O)c2cccc(C(=O)OCC(=O)NCc3ccco3)c2)cc1Cl	x	x	x	n
CCOc1ccccc1N1C(=O)CC(Sc2n[nH]c(-c3ccccc3)n2)C1=O (stereo not given)	x	x	x	n
Cc1ccc2occ(-c3nn[nH]n3)c(=O)c2c1	n	n	n	n
Cc1cc(C(=O)Nc2cccc(/C=C/C(=O)O)c2)c(C)o1	n	n	n	n
O=C(CSc1nc(-c2ccco2)cc(C(F)(F)F)n1)Nc1ccc2c(c1)CCC2	n	n	n	8.5
CC(C)Sc1nc(N)nc(-c2cccs2)c1C#N	76	n	n	n
c1ccc2c(c1)CCN(C1=Nc3cccc4cccc1c34)C2	x	x	x	n
CCOCC(=O)Nc1cc(C(=O)Nc2ccc(F)cc2)ccc1Cl	x	x	x	n
O=C(CS(=O)c1ccc(C(F)(F)F)cc1[N+](=O)[O-])Oc1ccccc1 (stereo not given)	n	40	n	n
Cc1ccc(-n2c(SCC(=O)Nc3cccc(S(=O)(=O)NC4=NCCCCC4)c3)nc3ccccc3c2=O)cc1	n	n	n	9.8
Cc1ccc(-c2noc(CSc3nnc(Cc4ccccc4)n3-c3ccc(Cl)cc3)n2)cc1	n	n	n	8.5
CC(C)(C)c1cc(NCCCn2ccnc2)n2ncc(-c3ccc(Cl)cc3)c2n1	85.5	n	n	n
Cc1cc(F)ccc1S(=O)(=O)Nc1ccccc1C(=O)NCc1cccnc1	x	x	x	n
CCCCCCCCn1c(N2CCN(c3cccc(Cl)c3)CC2)nc2c1c(=O)[nH]c(=O)n2C	n	n	n	9.1
O=[N+]([O-])c1cc(Cl)c2cccnc2c1O	x	x	x	n
Nc1[nH]n2c(=O)cc(-c3ccccc3)nc2c1N=Nc1ccc2c(c1)OCO2	x	x	x	10.4
C/C(=N\NC(=O)CCc1ccc(S(=O)(=O)N2CCOCC2)cc1)c1ccc(Br)cc1	x	x	x	n
CC(C)CC(=O)N1CCN(Cc2ccccc2[N+](=O)[O-])CC1	x	x	x	n
O=C(N/N=C/c1cc2c3c(c1O)CCCN3CCC2)c1ccccc1O	62	n	n	n
COC(=O)c1sc2nc(C)c([N+](=O)[O-])c(C)c2c1N	n	n	n	n
CCc1sc(N(C(=O)Cc2ccccc2)c2ccc(F)cc2)nc1-c1ccccc1	n	n	n	9.1
COC(=O)c1ccc(Oc2c(F)c(F)nc(N3CCOCC3)c2F)cc1	x	x	x	n
NC1=C([N+](=O)[O-])C(c2ccc(F)cc2)C2=C(CCCC2=O)O1 (stereo not given)	n	n	n	n
SMILES	Yeast growth inh	Yeast life ext	SDO1 yeast rescue	RAM inhibit
Cn1c(COc2ccccc2)nnc1SCc1cc(=O)[nH]c2ccccc12	n	44	n	n
CCCS(=O)(=O)c1c(S(=O)(=O)CCC)c2cnccn2c1C(=O)c1ccc(Cl)cc1	n	n	15	n
Cc1c(NC(=O)CSc2ncnc3ccccc23)c(=O)n(-c2ccccc2)n1C	x	x	x	n
Cc1ccc(C(=O)c2no[n+]([O-])c2C(=O)c2ccc(C)cc2)cc1	n	27	n	n
COc1ccccc1OCCCn1c(C)c(C#N)c2ccccc21	n	n	n	10.7
CCCCC(CCC(=O)Nc1cc([N+](=O)[O-])ccc1O)C(=O)O (stereo not given)	x	x	x	n
CCOC(=O)c1sc2nc(Cc3ccc(Cl)cc3)[nH]c(=S)c2c1C	x	x	x	n
Cc1ccccc1OCCNc1cc(N2CCN(CCO)CC2)ccc1[N+](=O)[O-]	n	n	n	n
O=C(CN(c1ccccc1)S(=O)(=O)c1ccccc1)NCCSc1nc2ccccc2s1	n	n	n	n
Cc1ccc(C(=O)CSc2nnc(COc3ccccc3)o2)cc1	x	x	x	n
O=C(CN1C(=O)C(=O)N(Cc2ccco2)C1=O)NC1CCCCC1	x	x	x	n
COc1ccccc1-n1cc(C(=O)c2cc(Cl)ccc2O)cc(C#N)c1=O	x	x	x	9.7
Cc1ccc(C(=O)/C=C/Nc2cccc([N+](=O)[O-])c2)o1	n	n	n	n
CCCCCCC1CCC(C(=O)N2CCOCC2)CC1 (stereo not given)	x	x	x	n
Cc1ccc(N(CC(=O)NCCSc2nc3ccccc3s2)S(=O)(=O)c2ccccc2)c(C)c1	n	n	n	9.2
CCOC(=O)C1=C2NC(=O)c3ccccc3N2C(=O)C1	x	x	x	n
Cc1ccc(CN(CC(=O)NC2CCCC2)C(=O)CSc2nnc(COc3ccccc3)o2)cc1	n	x	n	8.7
COc1ccc(/C=C(/NC(=O)c2ccc(OC)cc2)C(=O)NCCc2c[nH]c3ccccc23)cc1	n	n	n	8.5
CC(C)N=c1scc(-c2ccco2)n1/N=C/c1ccc(O)c(O)c1	92.0	n	n	n
CCOC(=O)c1c(Nc2ccc(Cl)cc2)sc(/C=C2\C=Nc3ccccc32)c1O	n	n	n	9.3
